Measured values as given in ChEMBL document CHEMBL2331481, “Chemotherapy of leishmaniasis part X: synthesis and bioevaluation of novel terpenyl heterocycles” (Bioorg Med Chem Lett, 2013).
pIC50: −log10 of the molar value.

Legend:
[1] = system: Leishmania donovani; test: Antileishmanial activity against Leishmania donovani amastigote infected in mouse J774A.1 cells after 72 hrs by luciferase reporter gene assay; assay type: functional, organism-based; conditions: J774.A1, 72 h
Outline: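 Macrophages seeded at 4×10^4 cells/well in RPMI-1640 + 10% FCS, 37 °C CO2, 24 h; then infected with stationary-phase luciferase-expressing promastigotes (4×10^5/well), which transform to amastigotes. Compounds at 2-fold dilutions, 7 points from 40 µM, 72 h. Read-out: luminescence after Steady Glo in PBS. IC50 by nonlinear regression of concentration-response, four-parameter Hill equation.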

[2] = Selectivity index, ratio of CC50 for human KB cells to IC50 for Leishmania donovani amastigote infected in mouse J774A.1 cells; assay type: functional
Outline: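 SI computed as CC50 in KB cells (MTT, 72 h) divided by IC50 against amastigotes in luciferase-reporter infected J774A.1 macrophages (72 h).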

[3] = system: Leishmania donovani; test: Leishmanicidal activity against Leishmania donovani MHOM/IN/80/Dd8 infected in golden hamster at 50 mg/kg, ip for 5 consecutive days measured on day 7 of last drug administration by Giemsa staining method; assay type: functional; conditions: MHOM/IN/80/Dd8, ip, 168 h, route intraperitoneal
Outline: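 Inbred hamsters of either sex, 40-45 g, infected intracardially with 1×10^7 amastigotes; infection establishes in 15-20 days. Only animals with +1 infection (5-15 amastigotes/100 spleen nuclei) on pre-treatment spleen biopsy were used, randomized by parasite burden, 5-6 per group. i.p. dosing began 2 days after biopsy. Giemsa amastigote counts; PI = 100 − [ANAT×100/(INAT×TIUC)].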

[4] = Cytotoxicity against human KB cells after 72 hrs by MTT assay; assay type: cell-based
Outline: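 Exponentially growing cells at 1×10^5/well, 72 h at 37 °C, humidified CO2, with compounds at 3-fold dilutions, 7 points from 400 µM. Compounds dissolved in DMSO, diluted in complete medium. DMSO vehicle wells; podophyllotoxin reference. MTT (5 mg/ml in PBS) 2 h at 37 °C, formazan dissolved in DMSO, absorbance 544 nm. CC50 is the concentration giving 50% viability loss versus medium-only cells, estimated per Huber and Koella.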

For `CC1=C(/C=C/C2=NN(c3ccccc3)C(c3ccc(Cl)cc3)C2)C(C)(C)CCC1` (stereo not drawn), the pIC50 [1] was < 4.70.

In the case of `CC1=C(/C=C/C2=NN(c3ccccc3)C(c3cccc(Cl)c3)C2)C(C)(C)CCC1` (stereo not drawn), the pIC50 [1] was < 4.40.

In the case of `CC1=C(/C=C/C2=NN(c3ccccc3)C(c3ccc(F)cc3)C2)C(C)(C)CCC1` (stereo not drawn), the pIC50 [1] was < 4.40.

With `CC1=C(/C=C/C2=NN(c3ccccc3)C(c3ccc(OCc4ccccc4)cc3)C2)C(C)(C)CCC1` (stereo not drawn) the pIC50 [1] was < 4.40.

With `CC1=CCCC(C)(C)C1/C=C/C1=NN(c2ccccc2)C(c2ccccc2[N+](=O)[O-])C1` (stereo not drawn) the pIC50 [1] was < 4.70.

For `CC1=CCCC(C)(C)C1/C=C/C1=NN(c2ccccc2)C(c2ccc([N+](=O)[O-])cc2)C1` (stereo not drawn), the pIC50 [1] was < 4.40.

With `CC1=CCCC(C)(C)C1/C=C/C1=NN(c2ccccc2)C(c2ccc(F)cc2)C1` (stereo not drawn) the pIC50 [1] was < 4.40.

With `COc1ccc(C2CC(/C=C/C3C(C)=CCCC3(C)C)=NN2c2ccccc2)cc1OC` (stereo not drawn) the pIC50 [1] was < 4.70.

For `COc1cc(C2CC(/C=C/C3C(C)=CCCC3(C)C)=NN2c2ccccc2)cc(OC)c1OC` (stereo not drawn), the pIC50 [1] was < 4.70.

In the case of `CC1=CCCC(C)(C)C1/C=C/c1cc(-c2ccccc2[N+](=O)[O-])n(-c2ccccc2)n1` (stereo not drawn), the pIC50 [1] was < 4.40.

In the case of `CC1=CCCC(C)(C)C1/C=C/c1cc(-c2ccc([N+](=O)[O-])cc2)n(-c2ccccc2)n1` (stereo not drawn), the pIC50 [1] was < 4.40.

For `CC1=CCCC(C)(C)C1/C=C/c1cc(-c2ccc(F)cc2)n(-c2ccccc2)n1` (stereo not drawn), the pIC50 [1] was < 4.40.

With `COc1ccc(-c2cc(/C=C/C3C(C)=CCCC3(C)C)nn2-c2ccccc2)cc1OC` (stereo not drawn) the pIC50 [1] was < 4.70.

In the case of `COc1cc(-c2cc(/C=C/C3C(C)=CCCC3(C)C)nn2-c2ccccc2)cc(OC)c1OC` (stereo not drawn), the pIC50 [1] was < 4.40.

For `CC1=C(/C=C/C2=NN(c3ccccc3)C(c3ccccc3[N+](=O)[O-])C2)C(C)(C)CCC1` (stereo not drawn), the pIC50 [1] was < 4.70.

In the case of `CC1=C(/C=C/C2=NN(c3ccccc3)C(c3ccc([N+](=O)[O-])cc3)C2)C(C)(C)CCC1` (stereo not drawn), the pIC50 [1] was < 4.40.

For `CC1=C(/C=C/C2=NN(c3ccccc3)C(c3cccc([N+](=O)[O-])c3)C2)C(C)(C)CCC1` (stereo not drawn), the “Ratio CC50/IC50” value [2] was 16.48, the inhibition in vivo at 50 mg/kg [3] was 7.13% and the pIC50 [1] was 4.77. For the same compound, the CC50 at 72 h [4] was 279 µM.

With `COc1ccc(C2CC(/C=C/C3=C(C)CCCC3(C)C)=NN2c2ccccc2)cc1OC` (stereo not drawn) the “Ratio CC50/IC50” value [2] was 29.46, the inhibition in vivo at 50 mg/kg [3] was 80.8% and the pIC50 [1] was 5.13. The CC50 at 72 h [4] was 221 µM.

With `COc1cc(C2CC(/C=C/C3=C(C)CCCC3(C)C)=NN2c2ccccc2)cc(OC)c1OC` (stereo not drawn) the pIC50 [1] was < 4.70.

In the case of `CC1=C(/C=C/C2=NN(c3ccccc3)C(c3ccccc3Cl)C2)C(C)(C)CCC1` (stereo not drawn), the pIC50 [1] was < 4.70.

In the case of `CCCCCCCCCCCCCCCCOP(=O)([O-])OCC[N+](C)(C)C` [MILTEFOSINE], the “Ratio CC50/IC50” value [2] was 0.26 and the inhibition in vivo at 50 mg/kg [3] was 95.3%.
